# Wee1 degr inh: Wee1 degradation inhibitors, primary screen, cell-based, HeLa, Wee1K328M-luciferase, luminescence | Wee1-like protein kinase (Homo sapiens), P30291 | HeLa Luc-Wee1K328M stability; 100% = proteasome inhibitor MG132 effect | reporter increase, % at 5 µM | hit rate 1.2% among 220,000;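 active = activation above the mean of all tested compounds plus 3 SD, set per screening run, cut at about 8.8% in these data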;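 note: cells exposed to compound for 20 h before luminescence read; 0% = DMSO alone and 100% = MG132 at 30 µM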
# p97 ATPase inh: inhibitors of human p97 ATPase, primary screen, biochemical. Transitional endoplasmic reticulum ATPase (Homo sapiens), P55072. recombinant p97 ATPase, Kinase-Glo ATP luminescence, 3 h. inhibition, % at 8 µM. hit rate 0.42% among 220,000; in the data active = inhibition above about 15%;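 note: 0% = DMSO vehicle and 100% = wells lacking enzyme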
# Target sequence (P55072 whole entry, looked up): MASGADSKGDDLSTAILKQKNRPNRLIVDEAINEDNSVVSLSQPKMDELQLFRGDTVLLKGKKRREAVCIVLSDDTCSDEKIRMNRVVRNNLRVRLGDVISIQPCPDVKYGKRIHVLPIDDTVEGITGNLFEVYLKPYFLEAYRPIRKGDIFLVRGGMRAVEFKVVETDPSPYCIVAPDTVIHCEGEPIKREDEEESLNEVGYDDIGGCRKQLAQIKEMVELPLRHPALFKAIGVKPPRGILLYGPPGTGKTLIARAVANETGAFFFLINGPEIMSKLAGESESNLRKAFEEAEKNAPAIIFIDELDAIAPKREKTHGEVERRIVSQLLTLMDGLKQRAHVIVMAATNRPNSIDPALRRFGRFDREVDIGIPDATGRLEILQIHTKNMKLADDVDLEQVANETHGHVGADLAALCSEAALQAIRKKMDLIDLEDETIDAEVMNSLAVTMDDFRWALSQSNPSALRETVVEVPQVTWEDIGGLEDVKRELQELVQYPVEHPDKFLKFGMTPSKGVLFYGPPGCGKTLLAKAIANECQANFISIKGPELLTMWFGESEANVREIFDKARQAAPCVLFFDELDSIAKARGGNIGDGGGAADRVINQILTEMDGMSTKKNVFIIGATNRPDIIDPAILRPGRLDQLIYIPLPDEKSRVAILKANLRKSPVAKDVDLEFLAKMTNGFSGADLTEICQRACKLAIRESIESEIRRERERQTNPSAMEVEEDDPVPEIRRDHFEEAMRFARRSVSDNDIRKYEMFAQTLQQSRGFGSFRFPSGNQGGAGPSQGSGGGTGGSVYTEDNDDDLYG
# RBBP9 inh: human RBBP9 inhibitors, primary screen, biochemical, fluorescence polarization, FP-Rh probe, HTS; recombinant RBBP9; AID 1515, 2009; Serine hydrolase RBBP9 (Homo sapiens), O75884; inhibition, % at 7.94 µM; hit rate 0.2% among 220,000;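 active = inhibition above the campaign mean of all tested compounds plus 3 SD, cut at about 14% in these data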;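 note: plate controls were DMSO wells with RBBP9 for no effect and wells lacking RBBP9 protein for full effect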
#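 System: RBBP9 protein / Buffer or medium: Tris/NaCl buffer pH 8.0 with 0.1% Pluronic / Probe or stimulus: Serine-hydrolase probe FP-Rh, 375 nM pre-mixing / Dosing: 7.94 µM single dose, 0.794% DMSO / Times: enzyme-compound preincubation 30 min, then probe labeling 45 min, 25 °C / Technique: fluorescence polarization (mP), excitation 525 nm, emission 598 nm / Replication: singlicate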
# PKD1 inh: inhibitors of human PKD1 kinase, biochemical, fluorescence polarization. PKD1 kinase fluorescence polarization assay. inhibition, % (no concentration beside the values). hit rate 0.056% among 200,000; in the data active = inhibition above about 50%
# Redox H2O2 prof: compounds producing H2O2 with reducing agent – biochemical, NIH compound library profiling, artefact control for MLSCN library redox annotation, primary screen; DTT-dependent redox cycling H2O2, phenol red/HRP absorbance; 100% = 100 µM peroxide control, 0% = buffer; activation, % at 10 µM; hit rate 0.03% among 200,000; AID 878, 2007;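 active = activation of at least 50% relative to the plate's high and low controls in the primary single-dose screen; inactive = activation below 50%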;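 note: compound incubated with DTT at 0.8 mM final as the reducing agent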
# Arbovirus inh: antivirals against arbovirus infection, primary screen, cell-based, full library, 10K replicate subset; arbovirus infection cell-based antiviral screen; hit rate 0.37% among 200,000; AID 1251, 2008; inhibition, % at 10 µM; in the data active = inhibition above about 30%
# p97 inh conf: p97 ATPase inhibitors, retest, confirmation, biochemical; AID 1517, 2009; inhibition, % at 8 µM; shares compounds with p97 ATPase inh; hit rate 44% among 760; recombinant p97 ATPase, Kinase-Glo ATP luminescence;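 active = percent inhibition of p97 ATPase above a set limit, the primary screen's mean plus 3 SD, cut at about 15% in these data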;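 note: 0% = DMSO wells and 100% = wells lacking p97 protein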
# The depositor's hits bear a star; · = not tested or not shown. A selection: hits, their analogues and other compounds. The true share with any hit is near 2.2%.
SMILES,Wee1 degr inh,p97 ATPase inh,RBBP9 inh,PKD1 inh,Redox H2O2 prof,Arbovirus inh,p97 inh conf
Cc1ccc(O)c(C(CC(=O)NC(C)C)c2ccccc2)c1 (stereo unspecified),-1,5,1,14,-1,0,·
CCOc1ccccc1C(=O)Nc1cc(Cl)ccc1O,4,18*,-2,6,1,-30,23*
O=C(Nc1nnc(-c2ccccn2)o1)c1cccc(Cl)c1,5,4,-9,0,0,-1,·
O=S(=O)(c1ccc2oc(=S)[nH]c2c1)N1CCCCC1,8,21*,-9,·,·,·,4
CCN(C(=S)Nc1ccc(C(C)=O)cc1)C1CCCCC1,7,3,-9,-9,0,19,·
CC(=O)OCC(=O)C1=CCC2C3CCC4=CC(=O)C=CC4(C)C3(F)C(OC(C)=O)CC12C (stereo unspecified),1,15*,0,3,9,12,7
CCCC1Nc2ccc(C(=O)O)cc2C2C=CCC12 (stereo unspecified),0,26*,7,10,0,27,8
CCN1C(=O)/C(=C\c2ccc(-c3ccc([N+](=O)[O-])cc3OC)o2)SC1=Nc1cccc(C(=O)O)c1,4,-3,-2,-1,0,3,·
Cc1ccc(NC(=O)CC2C(=O)N(Cc3ccccc3)C(=S)N2NC(=O)c2ccccc2)c(C)c1 (stereo unspecified),0,-5,-9,-14,0,-2,·
O=C(O)c1cc(-c2ccco2)nc2cc3ccccc3cc12,2,30*,-8,·,·,·,23*
Cc1nnc(N/N=C\c2ccc(-c3ccccc3[N+](=O)[O-])o2)n1N,-3,17*,0,-2,0,-6,6
Cc1ccc(N(CC(=O)NCCSc2ccccn2)S(C)(=O)=O)cc1,-3,-6,-8,-8,-2,4,·
CCN1CCN(Cc2cccc(Oc3ccc(Cl)cc3)c2)CC1,-2,-3,-1,-3,0,-11,·
COc1ccc(-c2cc(=O)n(CCC#N)[nH]2)cc1,-2,25*,-7,-1,0,-11,2
CCN(CC)C(=O)c1ccc(COc2ccccc2Cl)cc1,2,15*,6,-6,0,-16,-1
N#CCC(=O)Nc1ccc(C(F)(F)F)cc1N1CCOCC1,4,-1,-9,2,-2,-2,·
COc1cc(C(=O)c2nccc3cc(OC)c(OC)cc23)c([N+](=O)[O-])cc1OC,-4,30*,4,-2,-2,5,25*
CCCS(=O)(=O)N1CCC(C(=O)NCCCOC)CC1,-2,2,2,2,4,7,·
COc1ccc(C2=NN(c3ccccc3)C(=O)/C2=C\c2ccc(O)c(OC)c2)cc1,1,35*,-11,-7,1,12,7
Cc1occc1-c1nnc(SCC(=O)c2c[nH]c3ccccc23)n1C,-1,18*,-6,-3,0,3,29*
Cc1sc2ncnc(Oc3ccc(-n4ccnc4)cc3)c2c1C,2,4,4,-4,0,-2,·
Clc1ccccc1C1CC(c2ccccc2)=Nc2ccccc2N1 (stereo unspecified),0,15*,-5,·,·,·,6
CC(C)S(=O)(=O)c1cnc(-c2ccccn2)nc1N,0,5,5,·,·,·,·
COc1ccc(-c2c3c(=O)n(C)c(=O)n(C)c3cn2-c2cc(OC)ccc2OC)cc1,0,0,-6,-14,0,-15,·
COc1cccc(/C=N/N2C(=O)CSC2=S)c1O,-2,6,1,-3,1,-12,·
SMILES,Wee1 degr inh,p97 ATPase inh,RBBP9 inh,PKD1 inh,Redox H2O2 prof,Arbovirus inh,p97 inh conf
CCOC(=O)c1cnn(-c2ccc([N+](=O)[O-])cc2)c1N,4,-1,-2,·,·,·,·
COc1ccc(C(=O)CSc2ccccc2C(=O)O)cc1,0,-1,-5,-7,-1,-8,·
CC(=O)c1cc2c(cc1NC(=O)CSc1nc3ccc(C)cc3[nH]1)OCO2,-1,2,-3,-10,1,-1,·
O=C(CN1CC(c2ccccc2)CC1=O)N/N=C/c1cc(Br)ccc1O (stereo unspecified),0,-7,-5,-1,0,-14,·
Cc1cccc(CS(=O)(=O)Cc2ccc(C(=O)NCc3cccs3)o2)c1,0,0,1,3,-1,2,·
O=C(CCl)Nc1cccc(-c2cnc3ccccc3n2)c1,0,18*,-7,5,0,-45,35*
CC(C)Cc1csc(NC(=O)c2ccc(Cl)cc2)c1C(=O)O,6,-1,1,6,0,22,·
COc1cccc(-c2cc(N3C(=O)Nc4ccccc4N3O)n[nH]2)c1,4,-1,-1,-2,0,-4,·
Cc1ccc(-c2nn(-c3ccccc3)cc2NC(=O)CCl)cc1,1,16*,2,-6,0,-30,29*
COc1cc(NC(=O)COC(=O)/C=C/c2ccc(OC)c(OC)c2)cc(OC)c1,1,0,-8,4,-1,3,·
COc1ccc(CN2CCNC(=O)C2CC(=O)NCc2cn3ccc(C)cc3n2)c(OC)c1 (stereo unspecified),-1,2,3,-1,-1,-1,·
Cc1cnc([N+](=O)[O-])n1CCOC(=O)NC(=O)c1ccc(F)cc1,4,0,0,7,-1,1,·
O=C(N/N=C/c1c[nH]c2ccc(Br)cc12)c1ccc2c(c1)OCO2,-1,16*,2,1,-1,-17,12
O=C(CCl)NNC(=O)c1c(O)c2ccccc2[nH]c1=O,2,21*,-7,·,·,·,32*
Cn1c(C(=O)NCc2ccccn2)cc2c(=O)n(C)c3ccccc3c21,-2,25*,-2,-12,0,1,5
Fc1ccccc1-c1nc(NCc2ccccc2)c2ccccc2n1,-1,30*,-13,·,·,·,40*
CCCCNC(=O)COC(=O)c1ccc(F)cc1Cl,-2,0,2,-4,8,2,·
c1ccc(CSc2nnc3ccc(-c4ccco4)nn23)nc1,0,0,-5,-13,-2,0,·
O=C(CCl)Nc1cc(-c2ccccc2)nn1-c1ccccc1,0,20*,-10,4,-2,-22,32*
O=S(=O)(c1ccccc1)N1CCN=C1SCc1ccccc1,6,3,0,8,0,0,·

# Screening results as filed in PubChem.
